Source: ChEMBL document CHEMBL1137143, “Synthesis of C8-linked pyrrolo[2,1-c][1,4]benzodiazepine-acridone/acridine hybrids as potential DNA-binding agents” (Bioorg Med Chem Lett, 2004)

Key:
Nucleic Acid [1] = assay: (§1) DNA-binding ability was determined by thermal denaturation method using calf thymus (CT) DNA; expressed as Delta Tm after 0 hr; type: functional; conditions: Bos taurus
Summary of the method: (§2)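 Thermal melting of CT-DNA, 100 µM, with ligand at 20 µM (1:5 PBD:DNA molar ratio) in 10 mM sodium phosphate + 1 mM EDTA, pH 7.00; incubated at 37 °C for 0 h or 18 h before melting. ΔTm taken relative to DNA alone, whose Tm is a mean of 10 separate determinations.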

Nucleic Acid [2] = assay: (§3) DNA-binding ability was determined by thermal denaturation method using calf thymus (CT) DNA; expressed as Delta Tm after 18 hr; type: functional; conditions: Bos taurus; summary of the method: as §2
M14 = assay: In vitro cytotoxicity was determined against M14 cell line; type: functional; conditions: Homo sapiens, read-out: LC50 (the source's name)
A498 = assay: In vitro cytotoxicity was determined against A498 cell line; type: functional; conditions: Homo sapiens, read-out: LC50 (the source's name)
NCI-H23 = assay: In vitro cytotoxicity was determined against NCI-H23 cell line; type: functional; conditions: Homo sapiens, read-out: LC50 (the source's name)
UACC-62 = assay: In vitro cytotoxicity was determined against UACC-62 cell line; type: functional; conditions: Homo sapiens, read-out: LC50 (the source's name)
Bos taurus [3] = species: Bos taurus; assay: as §1; type: functional, organism-based; summary of the method: as §2
Bos taurus [4] = species: Bos taurus; assay: as §3; type: functional, organism-based; summary of the method: as §2

**Q.** For `COc1cc2c(cc1O)N=C[C@@H]1CCCN1C2=O`, which ΔTm (Nucleic Acid [1]) is on record?
**A.** The ΔTm was 0.4 °C.

**Q.** And the ΔTm (Nucleic Acid [2])?
**A.** The ΔTm was 0.7 °C.

**Q.** What does the source list for `COc1cc2c(cc1OCCNC(=O)c1cccc3cc4ccccc4nc13)N=C[C@@H]1CCCN1C2=O`?
**A.** ΔTm (Nucleic Acid [1]): 3.1 °C; ΔTm (Nucleic Acid [2]): 5 °C

**Q.** `COc1cc2c(cc1OCCCNC(=O)c1cccc3c(O)c4ccccc4nc13)N=C[C@@H]1CCCN1C2=O` was tested. Which CC50 (M14) did it give?
**A.** Its CC50 is under 10 nM.

**Q.** And the CC50 (A498)?
**A.** The CC50 was 50 nM.

**Q.** And the CC50 (NCI-H23)?
**A.** The CC50 was 70 nM.

**Q.** And the CC50 (UACC-62)?
**A.** Its CC50 is under 10 nM.

**Q.** And the ΔTm (Nucleic Acid [1])?
**A.** Its ΔTm is 11 °C.

**Q.** What about the ΔTm (Nucleic Acid [2]) of the same compound?
**A.** The ΔTm was 12.5 °C.

**Q.** With `COc1cc2c(cc1OCCCNC(=O)c1cccc3cc4ccccc4nc13)N=C[C@@H]1CCCN1C2=O` as the compound, how does the ΔTm (Nucleic Acid [1]) read?
**A.** The ΔTm was 5.9 °C.

**Q.** What about the ΔTm (Nucleic Acid [2]) of the same compound?
**A.** The ΔTm was 7.7 °C.

**Q.** Which results are given for `COc1cc2c(cc1OCCNC(=O)c1cccc3c(O)c4ccccc4nc13)N=C[C@@H]1CCCN1C2=O`?
**A.** ΔTm (Bos taurus [3]): 4.7 °C; ΔTm (Bos taurus [4]): 5.7 °C; ΔTm (Nucleic Acid [1]): 4.7 °C; ΔTm (Nucleic Acid [2]): 5.7 °C
